Common to all, as to type: biochemical
The target of experiment [1] is T1, human recombinant core 2 β1,6-GlcNAc-transferase (C2GnT1) (Homo sapiens, UniProt Q02742).
T1 sequence (Q02742 33-428 limits assumed): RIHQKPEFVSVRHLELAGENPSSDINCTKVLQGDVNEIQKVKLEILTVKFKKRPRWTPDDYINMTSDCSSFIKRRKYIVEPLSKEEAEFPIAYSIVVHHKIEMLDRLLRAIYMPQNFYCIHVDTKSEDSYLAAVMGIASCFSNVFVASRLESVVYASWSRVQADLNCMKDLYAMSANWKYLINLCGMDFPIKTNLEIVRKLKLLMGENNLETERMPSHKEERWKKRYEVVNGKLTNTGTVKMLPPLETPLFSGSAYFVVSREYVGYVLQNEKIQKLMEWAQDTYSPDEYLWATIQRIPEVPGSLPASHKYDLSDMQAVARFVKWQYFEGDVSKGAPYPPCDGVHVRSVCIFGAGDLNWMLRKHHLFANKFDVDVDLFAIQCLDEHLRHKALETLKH
Put plainly: C2GnT1 glycosyltransferase assay. The following applies: acceptor substrate 0.5 mM; 0.5 mM Galβ1–3GalNAcα-pnp set to 100%.

Experiment [2] concerns the target T2, human recombinant core 2/4 β1,6-GlcNAc-transferase (C2GnT2) (Homo sapiens, UniProt O95395).
T2 sequence (O95395 27-438): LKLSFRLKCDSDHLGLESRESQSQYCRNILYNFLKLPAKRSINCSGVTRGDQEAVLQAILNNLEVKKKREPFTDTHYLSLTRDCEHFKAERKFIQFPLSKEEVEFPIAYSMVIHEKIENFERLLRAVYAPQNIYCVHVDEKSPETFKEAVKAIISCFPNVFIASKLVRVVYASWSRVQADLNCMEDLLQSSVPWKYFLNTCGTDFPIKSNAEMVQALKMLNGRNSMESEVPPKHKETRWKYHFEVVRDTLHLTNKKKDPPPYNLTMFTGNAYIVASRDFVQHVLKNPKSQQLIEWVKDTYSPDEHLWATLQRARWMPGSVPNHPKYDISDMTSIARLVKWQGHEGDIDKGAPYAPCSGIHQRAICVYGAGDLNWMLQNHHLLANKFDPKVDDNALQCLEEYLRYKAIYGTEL
The following applies: acceptor substrate 0.5 mM; 0.5 mM Galβ1–3GalNAcα-pnp set to 100%.

Experiment [3] deals with human recombinant core 1 β1,3-Gal-transferase (C1GalT) (Homo sapiens, UniProt Q9NS00). The experiment in a line: C1GalT glycosyltransferase assay. Particulars: acceptor substrate 0.5 mM; 0.5 mM GalNAcα-Bn set to 100%.
For experiment [4], the target named is T3, human recombinant core 3 β1,3-GlcNAc-transferase (C3GnT) (Homo sapiens, UniProt Q6ZMB0).
T3 sequence (Q6ZMB0 32-384 limits assumed): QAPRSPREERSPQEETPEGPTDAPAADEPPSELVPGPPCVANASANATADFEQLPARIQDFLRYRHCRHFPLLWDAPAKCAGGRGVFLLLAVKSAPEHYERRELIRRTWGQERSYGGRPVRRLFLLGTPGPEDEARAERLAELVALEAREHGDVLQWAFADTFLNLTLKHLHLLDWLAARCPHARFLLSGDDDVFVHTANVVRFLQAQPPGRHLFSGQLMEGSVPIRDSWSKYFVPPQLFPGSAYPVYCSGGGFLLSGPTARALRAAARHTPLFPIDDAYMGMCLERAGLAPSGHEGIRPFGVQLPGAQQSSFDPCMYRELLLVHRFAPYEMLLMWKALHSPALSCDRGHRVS
Put plainly: C3GnT glycosyltransferase assay. Particulars: acceptor substrate 0.5 mM; 0.5 mM GalNAcα-Bn set to 100%.

The target in experiment [5] is T3, human recombinant core 3 β1,3-GlcNAc-transferase (C3GnT). The experiment in a line: Inhibition of C3GnT. Particulars: inhibitor 0.5 mM, 0.5 mM GalNAcα-Bn acceptor. The gist of the method:
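His-tagged human C3GnT from Sf9 cells, Ni2+-NTA purified, 0.003 mg protein per assay. Inhibitor at acceptor concentration unless indicated. Incubated 1 h at 37 °C, then cold-water stop. AG1×8 anion exchange; eluate counted by scintillation.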

Experiment [6] has as its target T1, human recombinant core 2 β1,6-GlcNAc-transferase (C2GnT1). The experiment in a line: Inhibition of C2GnT1. The following applies: inhibitor 0.5 mM, 0.5 mM Galβ1–3GalNAcα-pnp acceptor.

Chain of human recombinant core 1 β1,3-Gal-transferase (C1GalT) (Q9NS00 30-363 limits assumed): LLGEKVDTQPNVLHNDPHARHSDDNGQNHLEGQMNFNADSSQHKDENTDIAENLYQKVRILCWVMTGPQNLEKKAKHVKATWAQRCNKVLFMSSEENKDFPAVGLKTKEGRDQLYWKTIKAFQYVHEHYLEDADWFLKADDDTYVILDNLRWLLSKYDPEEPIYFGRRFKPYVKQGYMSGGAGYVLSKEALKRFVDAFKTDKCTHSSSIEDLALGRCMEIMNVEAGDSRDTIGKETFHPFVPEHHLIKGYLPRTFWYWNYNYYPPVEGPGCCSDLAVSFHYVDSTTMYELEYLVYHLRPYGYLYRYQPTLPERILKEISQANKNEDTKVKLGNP

Regarding `CCCC(=O)N[C@H]1[C@@H](OCc2ccccc2)O[C@H](CO)[C@H](O)[C@@H]1O` [2-N-Butyryl-GalNα-Bn, benzyl 2-butanamido-2-deoxy-α-D-galactoside], in experiment [1], the “C2GnT1 activity (%)” value is recorded as below 1%. In experiment [2], the “C2GnT2 activity (%)” value is below 1%. In addition, the “C1GalT activity (%)” value in experiment [3] is on record as below 1%. The “C3GnT activity (%)” value in experiment [4] is below 1%. Besides, the “C3GnT Inhibition (%)” value in experiment [5] was “did not inhibit”. Also, the “C2GnT1 Inhibition (%)” value in experiment [6] is recorded as “did not inhibit”.

Take `CC(=O)N[C@H]1[C@@H](OCc2ccccc2)O[C@H](C)[C@H](O)[C@@H]1O[C@@H]1O[C@H](CO)[C@H](O)[C@H](O)[C@H]1O` [Galβ1–3(6-deoxy)GalNAcα-Bn]: the “C2GnT1 activity (%)” value in experiment [1] is given as below 1%. Besides, the “C2GnT2 activity (%)” value in experiment [2] was below 1%. The “C1GalT activity (%)” value in experiment [3] was below 1%. Also, the “C3GnT activity (%)” value in experiment [4] is reported as below 1%.

Regarding `CC(=O)N[C@H]1[C@@H](OCc2ccccc2)O[C@H](CO[C@@H]2O[C@H](CO)[C@@H](O)[C@H](O)[C@H]2NC(C)=O)[C@H](O)[C@@H]1O` [GlcNAcβ1–6-GalNAcα-Bn], the “C2GnT1 activity (%)” value in experiment [1] was below 1%. For the same molecule, the “C2GnT2 activity (%)” value in experiment [2] is below 1%. Moreover, in experiment [3], the “C1GalT activity (%)” value is 74%. The “C3GnT activity (%)” value in experiment [4] was below 1%.

Take AHGVT-(GalNAcα)SAPDTRPAPGSTAPPA: in experiment [1], the “C2GnT1 activity (%)” value was below 1%. Moreover, the “C2GnT2 activity (%)” value in experiment [2] was below 1%. In experiment [3], the “C1GalT activity (%)” value was 39%. The “C3GnT activity (%)” value in experiment [4] stood at 15%.
